Eleven molecules from ChEMBL document CHEMBL1268838, “The synthesis and biologic evaluation of anti-platelet and cytotoxic β-nitrostyrenes” (Bioorg Med Chem, 2010) can be followed below.

A short description of data set [1]: Antiaggregatory activity in human platelets assessed as inhibition of collagen-induced platelet aggregation preincubated for 3 mins before collagen challenge by turbidimetry analysis. It is filed as functional, cell-based. The gist of the method: (§1)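 Washed platelets from ACD-anticoagulated blood of drug-free healthy volunteers, resuspended at 3 × 10⁸/ml in Tyrode's solution with Ca²⁺ 2 mM, glucose 11.1 mM and BSA 3.5 mg/ml. Platelets were stirred at 1200 rpm and 37 °C for 3 min with DMSO (0.5%, vehicle) or compound, then the inducer was added. Aggregation was read by light-transmission aggregometry. IC50 is the mean of two independent experiments (TPA lines n = 3).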

A short description of data set [2]: Antiaggregatory activity in human platelets assessed as inhibition of thrombin-induced platelet aggregation preincubated for 3 mins before thrombin challenge by turbidimetry analysis. It is filed as functional, cell-based. The gist of the method: as §1
Data set [3] has as its system MDA-MB-231. The data set can be described thus: Cytotoxicity against human MDA-MB-231 cells after 72 hrs by MTT assay. The data set is classed as functional, cell-based. As to conditions: MDA-MB-231, 72 h; call rule not given here. The gist of the method: (§2)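 MDA-MB-231 breast cancer or HBL-100 non-malignant breast epithelial cells: freshly trypsinized cells seeded at 8000 per well, with compound added from DMSO-diluted stock. After 72 h, attached cells were given MTT (0.5 mg/mL, 1 h) and solubilized in DMSO.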

Data set [4] deals with MDA-MB-231. Put plainly: Cytotoxicity against human MDA-MB-231 cells at 20 uM after 72 hrs by MTT assay. It is filed as functional. The note with it: MDA-MB-231, 72 h. Background: Tetrazolium assays rely on reduction of a dye to a coloured formazan, in cell work by metabolically active cells.
In data set [5] the test system is HBL-100. Put plainly: Cytotoxicity against human HBL100 cells after 72 hrs by MTT assay. The note with it: HBL-100, 72 h. It is filed as functional, cell-based. The gist of the method: as §2
Data set [6] relates to HBL-100. The data set can be described thus: Cytotoxicity against human HBL100 cells at 20 uM after 72 hrs by MTT assay. The data set is classed as functional. The note with it: HBL-100, 72 h.
Data set [7] is described as follows: Antiaggregatory activity in human platelets assessed as inhibition of A23187-induced platelet aggregation preincubated for 3 mins before A23187 challenge by turbidimetry analysis. It is filed as functional, cell-based. An outline of the steps: as §1
The nature of data set [8]: Antiaggregatory activity in human platelets assessed as inhibition of TPA-induced platelet aggregation preincubated for 3 mins before TPA challenge by turbidimetry analysis. The data set is classed as functional, cell-based. The gist of the method:
as §1

For data set [9], the system named is Integrin alpha-IIb/beta-3 (Homo sapiens). Put plainly: Inhibition of glycoprotein 2b/3a activation in human platelets assessed as inhibition of thrombin-induced PAC-1 binding preincubated for 3 mins before thrombin challenge after 15 mins by flow cytometry. The note with it: 0.25 h. (In flow cytometry, cells or beads pass a laser one at a time.)

Where only a bound is given, the exact number is not on record here.

On to `COc1cc(/C=C/[N+](=O)[O-])ccc1OC(=O)c1ccc(C(C)(C)C)cc1`, for which the IC50 is 0.6 µM in [1]; 0.6 µM in data set [2]; above 20 µM in the data set on MDA-MB-231 [3]; above 20 µM in the data set with HBL-100 [5]; 1.1 µM in data set [7]; 3.5 µM in data set [8]. The inhibition at 20 µM in the data set on MDA-MB-231 [4] was 2.5%; with HBL-100 [6] it was -2.1%. Also, the Activity entry in [9] is reported as “Dose-dependent effect”.

Take `CCOc1cc(/C=C/[N+](=O)[O-])ccc1O`: the IC50 was 16.2 µM in [1], 78.1 µM in [2], above 20 µM in the data set on MDA-MB-231 [3] and above 20 µM in the data set on HBL-100 [5]. Besides, the figures for the inhibition at 20 µM in the data set with MDA-MB-231 [4] and in the data set with HBL-100 [6] were 34.4% and 35.2%, respectively.

As to `COc1cc(/C=C/[N+](=O)[O-])ccc1OC(=O)c1ccc(Br)cc1`, the IC50 was 0.6 µM in data set [1], 1.2 µM in [2], above 20 µM with MDA-MB-231 [3] and above 20 µM in the data set with HBL-100 [5]. Further, the inhibition at 20 µM with MDA-MB-231 [4] was 9.1%; in the data set on HBL-100 [6], 6.3%.

`COc1cc(/C=C/[N+](=O)[O-])ccc1OC(=O)c1ccc(C(F)(F)F)cc1`: the 50% inhibitory concentration (IC50) is 8.3 µM in data set [1], 6.2 µM in [2], above 20 µM in the data set on MDA-MB-231 [3] and above 20 µM with HBL-100 [5]. The inhibition at 20 µM in the data set with MDA-MB-231 [4] was -4.9%; in the data set on HBL-100 [6], -7.3%.

For the molecule `COc1cc(/C=C/[N+](=O)[O-])ccc1OC(=O)c1cccc(Cl)c1Cl`, the IC50 in data set [1] was 0.6 µM; in data set [2] it was 0.7 µM; in the data set with MDA-MB-231 [3], above 20 µM; with HBL-100 [5] it was above 20 µM; in data set [7], 3.3 µM; in data set [8], 5.3 µM. Besides, the inhibition at 20 µM was -4.9% with MDA-MB-231 [4] and 11.5% in the data set on HBL-100 [6]. The Activity entry in data set [9] is “Dose-dependent effect”.

With `COc1cc(/C=C/[N+](=O)[O-])ccc1OC(=O)c1ccc(F)c(F)c1F`, the IC50 was 2.7 µM in [1], 23 µM in data set [2], above 20 µM in the data set with MDA-MB-231 [3] and above 20 µM with HBL-100 [5]. For the same molecule, the inhibition at 20 µM in the data set on MDA-MB-231 [4] came out at 3.7%; in the data set on HBL-100 [6], 1.1%.

As for `COc1cc(/C=C/[N+](=O)[O-])ccc1OC(=O)c1ccc(Cl)cc1`, the IC50 in data set [1] is 0.7 µM; in data set [2], 1.5 µM; with MDA-MB-231 [3], above 20 µM; in the data set with HBL-100 [5], above 20 µM. The results for the inhibition at 20 µM in the data set with MDA-MB-231 [4] and in the data set with HBL-100 [6] were 33.2% and 7.3%, respectively.

For the molecule `COc1cc(/C=C/[N+](=O)[O-])ccc1OC(=O)c1ccc(Cl)c(Cl)c1`, the IC50 in data set [1] is 1.8 µM; in data set [2] it was 1 µM; with MDA-MB-231 [3], above 20 µM; with HBL-100 [5], above 20 µM. In addition, the inhibition at 20 µM was 9.4% in the data set with MDA-MB-231 [4] and 15.2% with HBL-100 [6].

As to `COc1cc(/C=C/[N+](=O)[O-])ccc1OC(=O)c1cccc(F)c1F`, the IC50 in [1] is 1.6 µM; in data set [2] it was 3.3 µM; in the data set with MDA-MB-231 [3], above 20 µM; in the data set on HBL-100 [5], above 20 µM. In addition, the inhibition at 20 µM in the data set on MDA-MB-231 [4] was 25.5%; in the data set with HBL-100 [6], 4.1%.

`COc1cc(/C=C/[N+](=O)[O-])ccc1OC(=O)c1cc(F)cc(F)c1`: the IC50 was 1.4 µM in data set [1], 3.4 µM in data set [2], above 20 µM with MDA-MB-231 [3] and above 20 µM in the data set with HBL-100 [5]. Further, the inhibition at 20 µM was 24.7% in the data set on MDA-MB-231 [4] and 19% with HBL-100 [6].

As to `COc1cc(/C=C/[N+](=O)[O-])ccc1OC(=O)c1ccccc1C`, the IC50 is 1.2 µM in data set [1], 1.5 µM in [2], above 20 µM in the data set with MDA-MB-231 [3] and above 20 µM in the data set on HBL-100 [5]. Also, the results for the inhibition at 20 µM in the data set with MDA-MB-231 [4] and in the data set with HBL-100 [6] were 36.3% and 1.8%, respectively.

A word on the IC50: it is the concentration that inhibits the measured activity by half. As a reminder, the inhibition is the drop in the measured response relative to a control, in per cent.
